Source: PubChem
STAT3 blocker = IL-6 driven STAT3 reporter inhibitors, primary screen, U3A cells, luciferase, luminescence, MLSCN library. 190,000 tested, 0.89% active. inhibition, % at 5.5 µM. AID 862, 2007. IL-6 STAT3-luciferase reporter; host cell line lacks STAT1;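 active = inhibition above the mean inhibition across all screened compounds plus 3 SD, cut at about 44% in these data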;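 note: 0% = DMSO only wells and 100% = 100 µM nifuroxazide control wells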
PERK inhibitor = block of dimerizer-induced PERK translation repression, primary screen, PERK inhibitor project, CHO PERK-DD cells, SEAP luminescence, HTS; inhibition, % at 5.6 µM; CHO PERK-DD fusion, SEAP luminescence translation reporter; Eukaryotic translation initiation factor 2-alpha kinase 3 (Homo sapiens), Q9NZJ5; 220,000 tested, 0.17% active;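 active = inhibition above the mean inhibition of all tested compounds plus 3 SD, set separately per screening campaign, cut at about 2.9% in these data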;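 note: PERK kinase domain activated by AP20187 dimerizer at 100 nM; 0% = DMSO with dimerizer and 100% = rapamycin at 8.4 µM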
Target sequence (Q9NZJ5 whole entry, looked up, the tested form may be a part): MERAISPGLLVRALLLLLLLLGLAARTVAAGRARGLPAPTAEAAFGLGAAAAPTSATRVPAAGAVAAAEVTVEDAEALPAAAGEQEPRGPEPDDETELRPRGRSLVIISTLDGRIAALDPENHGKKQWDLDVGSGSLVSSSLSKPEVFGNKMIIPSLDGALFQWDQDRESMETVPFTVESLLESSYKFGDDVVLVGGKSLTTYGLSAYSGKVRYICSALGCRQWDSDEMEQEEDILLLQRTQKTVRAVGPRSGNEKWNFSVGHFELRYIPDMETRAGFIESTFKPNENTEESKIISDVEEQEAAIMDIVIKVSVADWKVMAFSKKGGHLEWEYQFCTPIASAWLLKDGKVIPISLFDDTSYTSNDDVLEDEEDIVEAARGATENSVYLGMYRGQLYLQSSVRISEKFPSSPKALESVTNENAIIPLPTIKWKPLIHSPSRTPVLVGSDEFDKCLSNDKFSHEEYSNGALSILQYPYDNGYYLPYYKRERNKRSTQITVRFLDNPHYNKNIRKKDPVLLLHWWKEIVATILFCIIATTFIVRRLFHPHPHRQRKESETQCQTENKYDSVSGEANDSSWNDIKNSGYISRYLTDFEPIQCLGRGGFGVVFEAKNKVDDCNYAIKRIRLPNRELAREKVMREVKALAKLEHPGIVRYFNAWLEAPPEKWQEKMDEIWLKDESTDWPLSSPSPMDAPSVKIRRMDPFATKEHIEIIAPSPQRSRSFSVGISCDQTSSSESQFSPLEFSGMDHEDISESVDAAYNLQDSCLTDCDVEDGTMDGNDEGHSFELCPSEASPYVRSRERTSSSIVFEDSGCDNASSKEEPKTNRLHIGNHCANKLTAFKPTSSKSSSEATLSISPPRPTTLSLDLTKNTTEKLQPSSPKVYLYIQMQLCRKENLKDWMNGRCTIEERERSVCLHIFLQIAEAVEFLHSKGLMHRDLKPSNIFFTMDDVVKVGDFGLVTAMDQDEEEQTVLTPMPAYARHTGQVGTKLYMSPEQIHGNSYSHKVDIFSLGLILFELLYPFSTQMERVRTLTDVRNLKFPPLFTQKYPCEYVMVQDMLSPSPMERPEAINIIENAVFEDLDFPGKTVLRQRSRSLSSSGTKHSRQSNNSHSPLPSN
STAT3 activator = IL-6 driven STAT3 reporter potentiators, primary screen, U3A cells, luciferase, luminescence, MLSCN library; IL-6 STAT3-luciferase reporter; 100% = signal with IL-6 EC80 alone; activation (% of control), % at 5.6 µM; 190,000 tested, 0.91% active; AID 871, 2007;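 active = activation above the screen-wide mean of compound activation plus 3 SD, cut at about 130% in these data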;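 note: 0% = background luminescence of wells with medium and substrate only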
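Assay system – human STAT1-deficient U3A cells with stable STAT3-luciferase reporter · Also added – IL-6 (33 ng/mL) · Schedule – compound 1 h, then IL-6 6 h at 37 °C · Technique – reporter luminescence signal · Evaluation – % activation versus median of IL-6-stimulated wells · Benchmarks – IL-6-only wells as 100% reference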
STAT1 inh = STAT1 signaling inhibitors, primary screen, cell-based, HTS, luciferase reporter; 200,000 tested, 0.35% active; NIH 3T3 STAT1-luciferase reporter, IFN-gamma, luminescence; inhibition, % at 5.5 µM; AID 920, 2007;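 active = inhibition above a set limit, the mean inhibition across all tested compounds plus 3 SD, cut at about 34% in these data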;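 note: 0% = IFN-gamma with DMSO and 100% = IFN-gamma with 300 µM nifuroxazide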
* marks the source's active call; other numbers are inactive results; / = no result shown. This is a sample that favours compounds with a hit; in the whole collection about 1.8% have one here.

SMILES	STAT3 blocker	PERK inhibitor	STAT3 activator	STAT1 inh
CC1=NN(c2ccccc2)C(=O)/C1=C/c1c(O)n(-c2ccc(F)c(Cl)c2)[nH]c1=O	-86	0	166*	-47
O=C(c1ccc(N2CCCCS2(=O)=O)cc1)N1CCN(c2ccc(N3CCOCC3)nn2)CC1	1	3.0*	98	-5
CCc1ccc(NC(=O)c2ccccc2NC(=O)C2CCCO2)cc1 (stereo not given)	-13	-1	116	-18
O=C(Nc1ccc(Cl)cc1)Nc1cccc(C(=O)O)c1	99*	0	18	88*
CC(C)OP(=O)(OC(C)C)C(C)NC(=O)Cc1ccccc1 (stereo not given)	7	0	98	0
Cc1cc(C(=O)CN2C(=O)NC3(CCCCC3)C2=O)c(C)n1-c1ccc2c(c1)OCO2	-17	-1	114	-5
CC[n+]1c(/C=C/c2c[nH]c3ccccc23)ccc2cc(C)ccc21	59*	-1	51	58*
COc1ccc(C(=O)Nc2ccc(N3CCOCC3)cc2)cc1S(=O)(=O)NC1CCCC1	9	-1	95	10
CN(C)/C=C1\C(=O)Nc2ccccc21	-32	0	135*	6
c1ccc(-c2noc(-c3ccc4c(c3)OCO4)n2)nc1	107*	1	12	54*
CCn1c(C)nc2cc(-c3nc4n(n3)Cc3ccccc3-4)ccc21	115*	0	7	96*
COc1cccc(C(=O)Nc2nc3ccccc3[nH]2)c1	86*	-2	29	44*
Cc1cnc(NC(=O)COc2ccccc2Cl)s1	92*	0	26	61*
CCN(CC)CCn1nc2c3c(cccc3c1=O)-c1ccccc1-2	-43	0	135*	-147
Cc1ccc(-c2cc(C(=O)O)n(-c3ccc(S(N)(=O)=O)cc3)n2)cc1	5	0	100	12
O=S(=O)(c1ccccc1Cl)N1CCC(O)(c2cccnc2)CC1	0	1	102	-9
COc1ccc(-c2nn(-c3ccccc3)cc2/C=N/NC(=O)c2ccc(Br)o2)cc1	45*	0	69	0
CC(C)(C)NS(=O)(=O)c1cccc2nsnc12	1	3.7*	102	-13
O=C(Nc1cccc(Cl)c1)Nc1cccc(C(=O)O)c1	/	0	/	/
O=C1CC(=C2c3ccccc3-c3ccccc32)C(=O)N1CCN1CCN(c2ccccc2)CC1	-3	-1	104	8
Nc1nc(Cl)nc2c1ncn2[C@@H]1O[C@H](CO)[C@@H](O)[C@H]1O	3	5.6*	99	14
Cc1nc([N+](=O)[O-])cn1CCC#N	/	3.6*	/	/
CN(C)c1nc(Nc2ccc(Cl)cc2)nc(OCC#N)n1	-37	0	136*	14
Fc1ccccc1Cc1noc(CN2CCN(c3ccc(Cl)cn3)CC2)n1	6	2	105	5
CC(C)CN1C(=O)c2ccc(C(=O)Nc3ccccn3)cc2C1=O	5	1	100	-10
SMILES	STAT3 blocker	PERK inhibitor	STAT3 activator	STAT1 inh
O=C(CN1C(=O)CSC1=O)Nc1ccccc1N1CCOCC1	7	3.1*	98	7
CC1Cc2ccccc2N1C1=CC(=O)CCC1 (stereo not given)	3	1	99	13
CC(C)c1ccc(/C=C/C(=O)Nc2ccc(CN3CCOCC3)cc2)cc1	/	0	/	/
O=C(COC(=O)CCC1CCCC1)Nc1ccccc1Sc1ccccc1	10	2.9*	94	0
COc1ccc(NC(=O)CSc2nc(N)c3cc4c(nc3n2)CC(C)(C)OC4)cc1	/	3.2*	/	/
COc1ccc(-n2ncc3c(N4CCN(c5cc(C)ccc5C)CC4)ncnc32)cc1	2	1	106	-4
CCOC(=O)C1=C(c2ccccc2)ON(C)C1c1ccccc1 (stereo not given)	0	0	98	-1
CCOc1ncccc1C(=O)OCc1ccc(C(=O)OC)cc1	-35	0	137*	-33
O=C(N=NC(=O)c1ccc2c(O)n(CC3CCCO3)c(O)c2c1)c1cccnc1 (stereo not given)	/	1	/	/
Cc1ccc2nc(NC(=O)c3ccco3)sc2c1	94*	0	22	59*
O=C1CCCC(=O)N1c1ccc(Oc2ccc(Cl)cc2)cc1	14	0	88	2
O=C(O)Cn1cnc2c(=S)nc[nH]c21	/	3.7*	/	/
C=CCSC1=N/C(=C/c2ccsc2)C(=O)N1c1ccccc1	-6	0	103	1
O=C(c1ccc2c(=O)n(C3CCCC3)c(=S)[nH]c2c1)N1CCCCCC1	34	0	78	20
O=C(NCc1cccnc1)C(=O)Nc1ccc2c(c1)OCO2	-2	-1	104	-15
O=Cc1ccc(OCc2cccc(C(F)(F)F)c2)cc1O	7	2	98	0
Cc1ccc(-c2nc(-c3ccccc3)no2)c(Cl)c1	101*	2	20	69*
CCOc1ccc(NC(=O)c2ccccn2)cc1	98*	1	16	59*
Cn1c(CNc2ccc(Cl)cc2)nc2ccccc21	-71	-1	163*	-47
COc1ccc(-n2nc3ccccc3n2)cc1	-8	0	109	-18
O=C(CCN1CCCCC1)N/N=C/c1c[nH]c2ccccc12	/	1	/	/
CN(c1ccc([N+](=O)[O-])cc1/C=N/NC(=O)COc1ccccc1)C1CCCCC1	-12	1	108	-10
O=C(Nc1cccc([N+](=O)[O-])c1)Nc1ccc2c(c1)OCCO2	5	0	99	-63
COc1ccc(/C=N/Nc2ncccc2[N+](=O)[O-])c(OC)c1	74*	0	41	57*
O=S(=O)(NC1c2cccc3cccc(c23)C1N1CCN(CCO)CC1)c1ccccc1 (stereo not given)	-30	0	134*	-1
SMILES	STAT3 blocker	PERK inhibitor	STAT3 activator	STAT1 inh
Cc1cc(C2=NNC(=NC3CC3)SC2)c(C)n1-c1ccccc1	105*	0	12	91*
O=C(NNC(=S)NC1CC2C=CC1C2)c1cccnc1 (stereo not given)	/	0	/	/
CN(C)c1ccc(C(=O)c2ccc(N(C)C)c3ccccc23)cc1	-52	-1	146*	-32
COc1ccc(-c2[nH]ncc2CN(C)CCN2CCOCC2)cc1F	11	3.0*	100	8
Cc1cc(C)c(NC2=NS(=O)(=O)c3ccccc32)c(C)c1	8	3.6*	93	0
Cc1ccc(C(=O)Nc2cc3ccccc3oc2=O)cc1	106*	1	10	94*
OCCCn1c(-c2ccccc2)csc1=Nc1ccccc1	2	1	103	3
CN=c1scc(C)n1/N=C/c1ccc(O)c(O)c1O	23	-1	81	9
S=C(NCc1ccc(Cl)cc1Cl)Nc1ccccc1	10	0	91	-1
